Results as given in ChEMBL document CHEMBL4513216, “Probing the Open Global Health Chemical Diversity Library for Multistage-Active Starting Points for Next-Generation Antimalarials” (ACS Infect Dis, 2020).

Test: Toxicity liver stage against HepG2, at 10uM
Assay type: cell-based
Design: test concentration 10 uM, cell line HepG2-A16-CD81EGFP
Conditions: human, HepG2-A16-CD81EGFP cells; read-out: INHIBITION
Procedure, shortened: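 Uninfected HepG2-A16-CD81EGFP cells, 3 × 10^3 per well, 1536-well, plated on prespotted compound at 10 μM final, parasite-free screening media added to match infected plates; puromycin 10 μM positive, DMSO 0.5% negative; run in parallel with 48 h PbLuc assay at 37 °C, 5% CO2; viability by CellTiter-Glo luminescence, normalized to controls.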

COC(C(=O)NC1CC1)c1ccccc1 (configuration not stated)
cytotoxicity at 10 µM: -3.73%

CCOC(=O)c1cnn(-c2cc(Oc3ccccc3C)ncn2)c1N
cytotoxicity at 10 µM: 15.8%

COCCOc1ccc(NC(=O)N(CCO)C2CC2)cn1
cytotoxicity at 10 µM: -2.77%

Fc1ccc(OCc2nnc([C@H]3CCN(Cc4cccnc4)C3)o2)cc1
cytotoxicity at 10 µM: -5.72%

N#Cc1ccc(CN2C[C@@H]3OCC(=O)N(CC(N)=O)[C@@H]3C2)cc1
cytotoxicity at 10 µM: -1.51%

COc1ccc(-c2nc(C#N)c(N(C)C)o2)cc1S(=O)(=O)N1CCCC1
cytotoxicity at 10 µM: -0.773%

CCc1cc(=O)[nH]c(SCc2ccccn2)n1
cytotoxicity at 10 µM: -0.543%

C[C@@H]1C[C@H]2CN(C(=O)C3=CCCCC3)C[C@H]2O1
cytotoxicity at 10 µM: 7.18%

CS(=O)(=O)N1CCOC2(CCCN(c3ncc(F)cn3)C2)C1 (configuration not stated)
cytotoxicity at 10 µM: 5.98%

CCS(=O)(=O)N1CCOC2(COCCN(c3nccs3)C2)C1 (configuration not stated)
cytotoxicity at 10 µM: 7.4%

CN(C)CCNC(=O)c1cc(-c2cnc(N(C)C)nc2)cn1CC1CC1
cytotoxicity at 10 µM: -5.81%

O=C1CCCN1CC1CN(C(=O)CC2CCCC2)Cc2nccn2C1 (configuration not stated)
cytotoxicity at 10 µM: 1.47%

CNC(=O)c1cc2c(nc1NCC1CC1)CCN(S(=O)(=O)C1CC1)CC2
cytotoxicity at 10 µM: -13.3%

CSc1[nH]nc(NC(=O)c2cccnc2)c1C#N
cytotoxicity at 10 µM: -4.87%

CCn1cc(S(=O)(=O)Nc2nc3c(s2)CCCC3)cn1
cytotoxicity at 10 µM: 6.33%

COc1cc(NCc2ccncc2)c(-c2nn[nH]n2)cc1OC
cytotoxicity at 10 µM: 7.91%

CCn1ccc(NC(=O)CN2C(=O)CC(C)(C)c3ccccc32)n1
cytotoxicity at 10 µM: -5.01%

Cc1ccc(Cn2ccc(NS(C)(=O)=O)n2)cc1
cytotoxicity at 10 µM: -12.2%

CC(=O)Nc1ccc(S(=O)(=O)N2CCOC(Cn3ccnc3)C2)cc1 (configuration not stated)
cytotoxicity at 10 µM: 0.166%

COCC(=O)Nc1ccnc(OCCN(C)C)c1
cytotoxicity at 10 µM: -7.67%

N#CCCCS(=O)(=O)NC(=O)c1ccccc1F
cytotoxicity at 10 µM: 0.749%

CN(CC(C)(CO)CO)C(=O)Nc1cc(F)cc(Cl)c1
cytotoxicity at 10 µM: -0.19%

CC(=O)N(C)C(c1cccnc1)c1ccc(F)c(F)c1 (configuration not stated)
cytotoxicity at 10 µM: -7.69%

CC(NC(=O)c1ccoc1)C(=O)N(C)Cc1cccc(C(F)(F)F)c1 (configuration not stated)
cytotoxicity at 10 µM: -13.6%

CCOc1nnc(CN2CCC(c3nc4ccccc4[nH]3)CC2)s1
cytotoxicity at 10 µM: -1.36%

N#Cc1c(CN2CCCC2Cn2cncn2)cn2ccccc12 (configuration not stated)
cytotoxicity at 10 µM: -2.49%

CCn1cc(NC(=O)NCCN2CCCc3ccccc32)cn1
cytotoxicity at 10 µM: 2.96%

Cc1noc(C)c1C(=O)NCC1CCCCN1Cc1ccccc1 (configuration not stated)
cytotoxicity at 10 µM: -4.4%

CCCn1cc(C(=O)NCCCC(N)=O)c2ccccc21
cytotoxicity at 10 µM: 6.13%

COC(=O)C1CCN(C(=O)Cn2ccc(-c3ccc(F)cc3)n2)CC1
cytotoxicity at 10 µM: -5.31%

Cc1sc2ccccc2c1S(=O)(=O)NCCNC(=O)C(C)C
cytotoxicity at 10 µM: -0.238%

CC(C)CCOc1ccc(C(C)NC(=O)CSCC(N)=O)cc1 (configuration not stated)
cytotoxicity at 10 µM: 10.5%

CC(C)NC(=O)N1CCC[C@H]1C(=O)NCCCc1cnn(C)c1
cytotoxicity at 10 µM: 0.00333%

CCc1[nH]ncc1C(=O)N1CCN(c2nc(C)cc(OC)n2)CC1
cytotoxicity at 10 µM: 3.51%

O=C(NCCOc1ccc(Cl)cn1)Nc1ccccn1
cytotoxicity at 10 µM: 9.05%

CN1N=C(C(=O)N2CCN(c3ncccn3)CC2)CCC1=O
cytotoxicity at 10 µM: 3.62%

CC(NC(=O)CNC(=O)OC(C)(C)C)c1ccc(Cl)s1 (configuration not stated)
cytotoxicity at 10 µM: 2.99%

Cc1ccc(F)c(C(=O)NC2CCC(N3C(=O)CCC3=O)CC2)c1 (configuration not stated)
cytotoxicity at 10 µM: -6%

Cc1nnc(NCC(c2ccco2)N2CCCC2)c(C#N)c1C (configuration not stated)
cytotoxicity at 10 µM: -3.04%

CC(C)CC(NC(=O)c1cccc(F)c1F)C(=O)Nc1cc[nH]n1 (configuration not stated)
cytotoxicity at 10 µM: -7.82%

Cc1cc(NC(=O)NCCc2cscn2)nn1C
cytotoxicity at 10 µM: 2.24%

CC(C)(C)S(=O)(=O)CCNC(=O)c1ccc2ccccc2c1
cytotoxicity at 10 µM: 0.995%

CCC(CNC(=O)NCc1cc[nH]n1)N1CCCC1 (configuration not stated)
cytotoxicity at 10 µM: -3.65%

CCC(C)C(=O)NCc1cc(Br)c(OC)c(OC)c1 (configuration not stated)
cytotoxicity at 10 µM: 2.42%

CC(C)CCC(=O)Nc1ccc2oc(=O)n(CCN(C)C)c2c1
cytotoxicity at 10 µM: -9.15%

CC(C)(C(=O)NCC(=O)N1CCCC1)c1ccccc1F
cytotoxicity at 10 µM: 2.66%

CN(C)C(=O)CN1CCN(c2ccnc3c(F)ccc(F)c23)CC1
cytotoxicity at 10 µM: 4.44%

O=C(c1csc(-c2ccco2)n1)N1CCN2CCCCC2C1 (configuration not stated)
cytotoxicity at 10 µM: 5.6%

C=C(C)CN(CC)S(=O)(=O)c1ccccc1C#N
cytotoxicity at 10 µM: -17.1%

C[C@@H]1CN(c2ccc3c(Cl)ccnc3c2F)CC(C(N)=O)O1 (some centres not stated)
cytotoxicity at 10 µM: 4.11%

CN(C)c1ncc(CNS(=O)(=O)c2cc(F)ccc2Cl)n1C
cytotoxicity at 10 µM: 6.69%

Cc1cc(C)n(C2CN(CCc3ccncc3)C2)n1
cytotoxicity at 10 µM: -1.12%

Cc1ccc(N2CCCC(N3CCN(CC(F)F)CC3)C2=O)cc1 (configuration not stated)
cytotoxicity at 10 µM: 1.66%

CC(CNS(=O)(=O)CCCC#N)c1ccsc1 (configuration not stated)
cytotoxicity at 10 µM: 3.02%

Cc1cc(C(=O)N(CC(C)C)CC(O)c2ccc(F)cc2)[nH]n1 (configuration not stated)
cytotoxicity at 10 µM: -10.2%

COc1ccc(C)c(NC(=O)NCc2cccc(N(C)C)n2)c1
cytotoxicity at 10 µM: 6.13%

CC(C)CCC(C)NC(=O)c1ccc(OCC(N)=O)cc1 (configuration not stated)
cytotoxicity at 10 µM: -3.59%

Cc1cc(CNC(=O)C2CCCCN2C(=O)OC(C)(C)C)no1 (configuration not stated)
cytotoxicity at 10 µM: 4.91%

CC(CN1CCOCC1)NC(=O)NCc1ccc(Cl)s1 (configuration not stated)
cytotoxicity at 10 µM: 1.23%

CN(Cc1ccc(Cl)c(Cl)c1)C(=O)CNC(N)=O
cytotoxicity at 10 µM: -8.87%

CNC(=O)CCNC(=O)c1cccc(Cn2nc(C)cc2C)c1
cytotoxicity at 10 µM: -16.6%

CCOc1ncccc1Cn1cc(-c2cncnc2)nn1
cytotoxicity at 10 µM: 2.38%

CCN1CCN(S(=O)(=O)N2CCCC2)[C@H]2CS(=O)(=O)C[C@H]21
cytotoxicity at 10 µM: -4.14%

CCc1cnc(C)nc1N1CCN(Cc2ccc(-c3cc[nH]n3)o2)CC1
cytotoxicity at 10 µM: -0.898%

C[C@@H]1CN(C(=O)Cn2ccc3ncccc3c2=O)C[C@H](C)O1
cytotoxicity at 10 µM: -5.64%

CCN1CCc2[nH]cnc2C12CCN(c1ncc(C(=O)O)cc1Cl)CC2
cytotoxicity at 10 µM: 1.46%

COCC(NC(=O)c1cnc(-c2ccncc2)nc1)c1ccnn1C (configuration not stated)
cytotoxicity at 10 µM: -13.1%

CCNC(=O)[C@@H]1C[C@@H](N)CN1C(=O)c1cc2ccccc2[nH]1
cytotoxicity at 10 µM: -9.6%

COc1cc(N2C[C@@H](C)[C@](O)(C3CC3)C2)nc(N)n1
cytotoxicity at 10 µM: 0.929%

CC(C)NC1CCCc2nc(-c3ccccc3)ncc21 (configuration not stated)
cytotoxicity at 10 µM: 16.1%

Cc1nc(-c2cccc(C(=O)O)c2)c[nH]1
cytotoxicity at 10 µM: -3.24%

O=C(C1CCOC1)N1CCC(Cn2cc(-c3ccsc3)nn2)CC1 (configuration not stated)
cytotoxicity at 10 µM: -0.039%

CCC(CO)N(Cc1cccs1)C(=O)CSC (configuration not stated)
cytotoxicity at 10 µM: 4.78%

COc1ccc(-n2ccnc2-c2cnc(N(C)C)nc2)cc1OC
cytotoxicity at 10 µM: -2.4%

CN(C)CCN1CC(C(=O)N2CCC(c3nccn3C)CC2)CC1=O (configuration not stated)
cytotoxicity at 10 µM: -7.2%

O=C(NCCCc1ccc(F)cc1)c1ccc(N2CCOCC2)cc1
cytotoxicity at 10 µM: -4.45%

COc1ccccc1OCc1cc(C(=O)N2CC(O)C2)n[nH]1
cytotoxicity at 10 µM: -1.02%

COc1ncccc1NC(=O)N(Cc1ccc(C(N)=O)cc1)C1CC1
cytotoxicity at 10 µM: 6.66%

c1cnnc(NCC2CN(CC3CCOCC3)CCO2)c1 (configuration not stated)
cytotoxicity at 10 µM: 9.34%

CCc1nnc2n1CCN(CCC(=O)Nc1sccc1C#N)C2
cytotoxicity at 10 µM: -23%

N#Cc1ccc(F)c(CN2CCCCC2Cn2cccn2)c1 (configuration not stated)
cytotoxicity at 10 µM: -0.674%

O=C(CCc1ccco1)N1CCC(Nc2cccnn2)CC1
cytotoxicity at 10 µM: -20.3%

COc1ccccc1C(=O)N1CCOCC1c1c(C)n[nH]c1C (configuration not stated)
cytotoxicity at 10 µM: -8.72%

Cc1ncc(CN2CCCN(Cc3noc(C4CC4)n3)CC2)s1
cytotoxicity at 10 µM: -8.57%

CC(=O)N(Cc1ncc(C)o1)C1CCN(CCc2cnn(C)c2)C1 (configuration not stated)
cytotoxicity at 10 µM: 0.742%

Cc1nnc(NC(=O)CN2CCCC2c2noc(C(C)C)n2)s1 (configuration not stated)
cytotoxicity at 10 µM: -9.05%

CCN1CCC(NC(=O)CN2CCCCC2Cn2cncn2)CC1 (configuration not stated)
cytotoxicity at 10 µM: 3.27%

OC(CN1CCC(CNCc2ccccn2)CC1)c1ccccc1 (configuration not stated)
cytotoxicity at 10 µM: -2.15%

COc1ccccc1C(=O)N1CCN(C(=O)Cc2ccccn2)CC1
cytotoxicity at 10 µM: -7.57%

CS(=O)(=O)N1CCC(NC(=O)COc2cccc(Cl)c2)CC1
cytotoxicity at 10 µM: -5.59%

Cc1cc(CN2CCN(C(=O)c3sccc3C3CC3)CC2)no1
cytotoxicity at 10 µM: -10%

CS(=O)(=O)N1CCN(CC(O)COc2ccc(Cl)cc2)CC1 (configuration not stated)
cytotoxicity at 10 µM: -38.6%

CN(Cc1ccccc1)C(=O)CS(=O)(=O)Cc1ccc(Cl)c(Cl)c1
cytotoxicity at 10 µM: 0.239%

CCn1cnnc1CNC(=O)c1cc(Cl)ccc1O
cytotoxicity at 10 µM: 2.17%

Cc1ccc(NC(=O)N2CCC(NC(=O)c3ccc(C)o3)CC2)cc1
cytotoxicity at 10 µM: 0.385%

O=C(C1CCC1)N1CCC2(CCNCC2)C1
cytotoxicity at 10 µM: -3.39%

CC(C)CN1CCC2(CC1)C(=O)Nc1ccc(C(=O)N(C)C)cc12
cytotoxicity at 10 µM: -1.18%

c1cnc(N2CCCC3(CN(CC4CCOCC4)CCO3)C2)cn1 (configuration not stated)
cytotoxicity at 10 µM: 0.37%

CN1CC(=O)N(c2ccccc2)CC12CCN(Cc1nccs1)C2 (configuration not stated)
cytotoxicity at 10 µM: 3.33%

CN(C)CCN1CCN(Cc2nccs2)Cc2cccnc21
cytotoxicity at 10 µM: -1.08%

c1cncc(CN2CCC3(CC2)CC(c2cccnc2)CO3)c1 (configuration not stated)
cytotoxicity at 10 µM: 0.851%

c1cncc(CN2CCO[C@H]3[C@H](OCCN4CCCC4)CC[C@@H]32)c1
cytotoxicity at 10 µM: 3.36%

CC(C)CCN1CCc2cc(C(=O)N(C)C)c(NCC3CC3)nc2CC1
cytotoxicity at 10 µM: 4.71%

Cc1oncc1C(=O)N[C@@H]1CN(c2ncccn2)C[C@@H]2CCCO[C@@H]21
cytotoxicity at 10 µM: 6.21%

CC(C)(C)c1n[nH]cc1CNCC1CCN(CC(F)(F)F)C1 (configuration not stated)
cytotoxicity at 10 µM: 3.5%

Cc1cccc(CN2CCOCC3(CCN(C4CCOCC4)C3)C2)c1 (configuration not stated)
cytotoxicity at 10 µM: -0.819%

O=C(NCC1COCc2c(-c3ccncc3)nnn2C1)[C@H]1CCCO1 (some centres not stated)
cytotoxicity at 10 µM: 1.9%

Cn1cc(N2CC3(CCN(Cc4cccs4)CC3)OCC2=O)cn1
cytotoxicity at 10 µM: -8.13%

Cc1ccc(CN2CCC3(CC2)CCN(Cc2ccoc2)CC3)cc1
cytotoxicity at 10 µM: 3.47%

O=C(c1ccoc1)N1CCO[C@]2(CCC[C@H]2COCc2cccnc2)C1
cytotoxicity at 10 µM: 4.58%

CN(C)C(=O)[C@H]1C[C@H]2CN(C(=O)NCC3CCCCC3)C[C@@H]1O2
cytotoxicity at 10 µM: -0.572%

COC1C[C@@H]2CN(C(=O)c3cc4ccc(F)cc4[nH]3)C[C@@H]2C1 (some centres not stated)
cytotoxicity at 10 µM: 2.93%
